# RAM network inh – inhibitors of the yeast RAM network, primary screen, dse1pr::URA3 reporter, 5-FOA selection | AID 868, 2007 | S. cerevisiae dse1pr::URA3 reporter, 5-FOA growth OD615, 2 d; analog-sensitive cbk1-as2 kinase mutant strain | actives 1.8% (n = 190,000) | inhibition, % at 50 µM;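 active means inhibition above a set limit, 3 SD over mean compound inhibition, cut at about 8.4% in these data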;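 further: inhibition rescues growth on 5-FOA so higher OD means more RAM inhibition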
# b-catenin transl – modulators of beta-catenin nuclear translocation, primary screen, imaging, HeLa cells, immunofluorescence, high-content. nuclear translocation activity, % at 5 µM. actives 0.3% (n = 190,000). AID 1665, 2009;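 active means nuclear translocation activity above 50% at 5 µM, with a well cell count of 50 or more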;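 further: per-cell ratio of nuclear to cytoplasmic median beta-catenin stain intensity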
#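 assay system = human HeLa cells, endogenous beta-catenin | times = compound treatment 24 h, 37°C, 5% CO2 | detection = Anti-beta-catenin immunofluorescence on PFA-fixed, Triton-permeabilized cells, DAPI nuclei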
# Yeast lifespan up – compounds extending yeast replicative lifespan, primary screen, S. cerevisiae, OD615; S. cerevisiae growth with nicotinamide; deaD strain in restrictive glucose medium; inhibition of the nicotinamide effect, % at 10 µM; actives 0.68% (n = 130,000); AID 775, 2007;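 active means inhibition above a set limit, placed 3 SD over the median of all compounds, cut at about 26% in these data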
#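 Material: Modified budding yeast, DeaD strain | Medium: Restrictive glucose medium | Probe or stimulus: 1.5 mM nicotinamide | Dosing: Single dose 10 µM compound, 0.25% DMSO | Times: 48 h at 30 °C | Technique: OD615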
# MT stabilize HCS – microtubule stabilizers in HeLa cells, primary screen, imaging, high-content imaging; HeLa tubulin immunostaining HCS, 24 h; share of cells brighter than vehicle mean+2SD; % tubulin-high responders, % at 10 µM; actives 0.83% (n = 200,000); AID 2205, 2009;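 active means plate Z-score above 3 for both tubulin-high and condensed-nucleus cell shares, with cell loss under 80%, at 10 µM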;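 further: anti alpha tubulin signal scored within the nucleus-defined area of each cell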
# BB579 growth dn – growth inhibitors of yeast BB579 in restrictive medium, primary screen, yeast lifespan-shortening project, S. cerevisiae | OD615, 48 h | inhibition, % at 10 µM | actives 0.51% (n = 140,000) | AID 804, 2007;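 active means inhibition above a set limit, 3 SD over the mean compound inhibition, cut at about 44% in these data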
#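 Assay system – yeast BB579 (DeaD) · Dosing – single compound dose of 10 µM, 0.25% DMSO final · Detection – OD615 turbidity measurement · Buffer or medium – CSMM-D restrictive synthetic medium containing dextrose (glucose) · Benchmarks – positive control amphotericin B 10 µg/mL · Incubation – 48 h exposure, 30 °C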
# HMGR II inh – inhibitors of E. faecalis class II HMGR, primary screen, biochemical, Enterococcus faecalis. inhibition, % at 10 µM. HMG-CoA reductase (Enterococcus faecalis, mvaE). actives 0.41% (n = 190,000). AID 1066, 2008. purified E. faecalis HMGR, NADPH absorbance 340 nm kinetic;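 active means inhibition above a set limit, the median over all tested compounds plus 3 SD, cut at about 9.5% in these data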;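 further: enzyme runs in reverse so mevalonate oxidation gives rising NADPH absorbance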
# Hits are given with their value; n = inactive; x = no result shown. This is a sample that favours compounds with a hit; in the whole collection about 3.5% have one here.
SMILES,RAM network inh,b-catenin transl,Yeast lifespan up,MT stabilize HCS,BB579 growth dn,HMGR II inh
Cc1ccc(S(=O)(=O)Oc2ccc(C3C4=C(CCCC4=O)N(CCC(=O)O)C4=C3C(=O)CCC4)cc2Cl)cc1,8.9,n,n,n,n,n
Cc1ccc(-n2c(SCC(=O)N(C)C3CCS(=O)(=O)C3)nc3ccccc3c2=O)cc1 (stereo not drawn),n,n,x,n,x,17.5
COCCCN1C(=O)C(O)=C(C(=O)c2ccco2)C1c1cccc(Br)c1 (stereo not drawn),n,n,n,n,n,n
CCOc1ccccc1NC(=O)CCN(c1ccc(C)cc1)S(=O)(=O)c1ccccc1,9.2,n,n,n,n,n
CCN(CC)C1CCCCC1NS(=O)(=O)c1ccc(Cl)cc1 (stereo not drawn),n,n,n,n,n,n
Cc1ccc(C(=O)c2cc([N+](=O)[O-])ccc2N2CCCCC2)c(C)c1,n,59,n,n,n,n
O=C(N/N=C/c1cccc(Cl)c1Cl)Nc1ccccc1,n,n,n,n,n,n
O=S(=O)(Nc1ccccc1O)c1ccc(Cl)nc1,x,n,x,x,x,x
Oc1cc(O)c2c(c1)O[C@H](c1ccc(O)c(O)c1)[C@@H](O)C2,x,n,x,x,x,x
CCN(CC)C(=O)/C(=C/c1cn(S(=O)(=O)N(C)C)c2ccccc12)NC(=O)c1ccc(OC)cc1,n,n,x,n,x,n
CCN(CC)S(=O)(=O)c1cc(C(=O)Oc2cccc(-c3cnc4ccccc4n3)c2)ccc1OC,n,n,n,n,n,n
CCOc1ccccc1NC(=O)CC1Nc2cc(C)c(C)cc2NC1=O (stereo not drawn),n,x,n,23,n,n
Cc1ccc(S(=O)(=O)N2CCCCCC2)cc1[N+](=O)[O-],n,n,n,n,n,n
O=c1cc(-c2cccs2)oc2ccc(Cl)cc12,n,n,n,n,n,n
CCOC(=O)C1(C)NC(c2cccs2)C2C(=O)N(c3ccc(C)cc3)C(=O)C21 (stereo not drawn),n,n,x,n,x,n
CN=C1c2cc3cc(OC)ccc3n2CCN1Cc1ccccc1,n,x,n,39.6,n,n
CCCc1nc2ccc(NC(=O)NCCC(=O)OCC)cc2c(=O)n1Cc1cccc(Cl)c1,10.3,n,n,n,n,n
CC(=O)N(C)c1nc(N)n(-c2ccccc2)n1,n,n,x,n,x,16
COc1ccccc1OCC(=O)NNC(=O)c1cccs1,n,n,33,n,n,n
Cc1oc2c(cc(NS(=O)(=O)c3ccc4c5c(cccc35)C(=O)N4)c3ccccc32)c1C(=O)OC(C)C,9.2,n,n,n,n,n
Cc1ccc(-c2nc(CSc3nc4ccccc4c(=O)n3C)cs2)cc1,10.7,x,n,n,n,n
C=CCn1c(NS(=O)(=O)c2ccccc2)c(S(=O)(=O)c2ccc(C)cc2)c2nc3ccccc3nc21,11.0,n,n,n,n,n
Cc1ccc(NC(=S)c2nc3ccccc3s2)cc1,n,n,n,n,n,n
COC(=O)CN1C(=S)N(c2ccc(OC)cc2)C(=O)/C1=C/c1ccc(OC)cc1,10.6,n,x,n,x,n
O=C(Nc1cc([N+](=O)[O-])ccc1N1CCCC1)c1ccco1,n,n,x,n,x,n
SMILES,RAM network inh,b-catenin transl,Yeast lifespan up,MT stabilize HCS,BB579 growth dn,HMGR II inh
COc1ccc(/C=c2/sc3n(c2=O)C(c2ccccc2OC)C2=C(N=3)c3ccccc3CC2)cc1O (stereo not drawn),9.5,n,n,33.4,n,n
COc1cccc(/C=C/C(=O)c2ccc[nH]2)c1,n,x,n,n,n,n
CN(C(=O)CCN1C(=O)C(C)(C)Nc2ccccc21)c1ccccc1,n,n,n,n,n,36
COc1nccnc1NS(=O)(=O)c1ccc(NC(=S)NC(=O)/C=C/c2ccc(F)cc2)cc1,11.2,n,n,n,n,n
COc1ccc(OC)c(NC(=S)N2CCN(C/C=C/c3ccccc3)CC2)c1,n,n,43,n,n,n
O=S(=O)(c1cnc(Cl)c(Br)c1)N1CCN(c2ncccn2)CC1,x,n,x,x,x,x
Cc1conc1NC(c1cccs1)c1ccc2cccnc2c1O (stereo not drawn),n,n,n,n,62,n
c1ccc2sc(NC3=NCN(CC4CCCO4)CN3)nc2c1 (stereo not drawn),n,n,x,n,x,n
C=CCCC1(C)C(=O)N(c2ccccc2)c2ccccc21 (stereo not drawn),n,x,n,18.8,n,n
CC(=O)c1cccc(NC(=O)Nc2ccc(C(=O)N3CCCC3)cc2)c1,n,x,n,n,n,n
COc1ccc(C(C)(C)C)cc1S(=O)(=O)n1ccnc1C,n,n,x,n,x,n
CCN(CC)S(=O)(=O)c1cc(NC(=O)COC(=O)CCC(=O)c2cccs2)ccc1C,n,n,x,n,x,n
CC(=O)Oc1ccc(-c2cccc(C(=O)N(C)c3ccc(O)cc3)c2)cc1,n,n,x,n,x,n
O=C(CSc1nnc(SCc2cccc3ccccc23)s1)c1ccc2c(c1)OCO2,8.8,n,n,n,n,n
Cc1c(CN2CCCC(C(=O)c3cccc(OC(C)C)c3)C2)c(=O)n(-c2ccccc2)n1C (stereo not drawn),n,n,x,n,x,n
Cc1cc(S(=O)(=O)NCc2ccc(N3CCN(C)CC3)cc2)c(C)s1,x,n,x,x,x,x
O=C1CSC(c2ccccc2Cl)N1 (stereo not drawn),n,n,x,n,x,n
Cc1ccc2c(c1)c1c(n2C)-c2[nH]ncc2CC1,n,n,x,n,99.4,n
CNC(=S)N1N=C(c2ccc(C)cc2)CC1c1ccc(Cl)cc1 (stereo not drawn),n,x,n,n,n,n
Cc1ccc(S(=O)(=O)C2C(=O)N(C)C3(C)CC2c2ccccc2O3)cc1C (stereo not drawn),n,n,n,n,n,n
C/C(CCc1oc2ccc(Br)cc2c1-c1ccc(C)o1)=N/O,11.4,n,n,n,n,n
Cc1ccc2c(c1)-c1nc3ccccc3cc1C2=NC1CCCCC1,n,n,n,n,47,n
Cc1ccccc1CN1CCN(S(=O)(=O)c2ccc(F)cc2)CC1,n,n,n,n,n,n
O=C1c2ccccc2C(=O)N1CCCCSc1nnnn1-c1ccccc1,9.3,n,n,n,n,n
COc1ccc(C(=O)c2cc([N+](=O)[O-])ccc2N2CCOCC2)cc1,n,57,n,n,n,n
SMILES,RAM network inh,b-catenin transl,Yeast lifespan up,MT stabilize HCS,BB579 growth dn,HMGR II inh
NS(=O)(=O)c1ccc(NC(=S)Nc2ccn(Cc3cccc4ccccc34)n2)cc1,9.3,n,x,n,x,n
Cc1cccn2c(=O)c(C=Nc3ccc(Cl)cc3)c(NCCO)nc12,n,n,n,n,n,n
CN(C)S(=O)(=O)c1cccc(NC(=O)COC(=O)c2ccc(Br)o2)c1,n,n,n,n,n,n
CCOC(=O)C1=C(C)N=C2SC=C(C)N2C1c1ccc(OC)cc1 (stereo not drawn),n,n,x,12.2,x,n
CC1(C)[C@H]2CC=C(CN3CCC(N4CCC(C(=O)N5CCCC5)CC4)CC3)[C@@H]1C2,n,n,x,n,x,n
CC(C)NS(=O)(=O)c1ccc(OCC(=O)Nc2ccc(F)cc2F)cc1,n,x,49,n,n,n
